In ChEMBL document CHEMBL1156563, “Synthesis and antiproliferative evaluation of amide-containing flavone and isoflavone derivatives” (Bioorg Med Chem, 2008):

Tests used:
NCI-H661 = experiment: Antiproliferative activity against human NCI-H661 cells after 72 hrs by MTT assay; type: functional; details: NCI-H661, 72 h
Outline: (§1)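 Cells were exposed to a range of concentrations for 72 h. Compounds came from 20 mM stocks in 100% DMSO. Cells were then given MEM with 0.4 mg/mL MTT for 2 h, and formazan was read at 570 nm. GI50 was taken from percentage conversion relative to mock-treated controls and reported as mean SD of three independent experiments.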

[1] = Antiproliferative activity against human NPC-TW01 cells after 72 hrs by MTT assay; type: functional; details: NPC-TW01, 72 h; outline: as §1
MT2 = experiment: Antiproliferative activity against human MT2 cells after 72 hrs by MTT assay; type: functional; details: MT2, 72 h; outline: as §1
[2] = Cell cycle arrest in human NPC-TW01 cells assessed as accumulation at S phase at 10.5 uM after 72 hrs by flow cytometry; type: functional, cell-based
Outline: (§2)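 Exponentially growing cells were treated for 72 h. Controls received complete medium with 0.5% DMSO for 72 h. Cells were fixed, incubated with RNase and stained. DNA content was measured on a FACScan flow cytometer, and the percentage of cells in each cell-cycle phase was determined.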

[3] = Cell cycle arrest in human NPC-TW01 cells assessed as accumulation at G2/M phase at 10.5 uM after 72 hrs by flow cytometry; type: functional, cell-based; outline: as §2
[4] = Cell cycle arrest in human NPC-TW01 cells assessed as accumulation at sub-G1 phase at 10.5 uM after 72 hrs by flow cytometry; type: functional, cell-based; outline: as §2
[5] = Cell cycle arrest in human NPC-TW01 cells assessed as accumulation at G0/G1 phase at 30 uM after 24 hrs by flow cytometry; type: functional, cell-based
Outline: (§3)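 Time course in exponentially growing cells at two concentrations, sampled at the indicated times. Controls were kept in complete medium with 0.3% DMSO for the same periods. Cells were fixed, RNase-treated and stained. DNA content was read on a FACScan flow cytometer, and the percentage of cells in sub-G1, G0/G1, S and G2/M was determined.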

[6] = Cell cycle arrest in human NPC-TW01 cells assessed as accumulation at G0/G1 phase at 30 uM after 48 hrs by flow cytometry; type: functional, cell-based; outline: as §3
[7] = Cell cycle arrest in human NPC-TW01 cells assessed as accumulation at G0/G1 phase at 30 uM after 72 hrs by flow cytometry; type: functional, cell-based; outline: as §3
[8] = Cell cycle arrest in human NPC-TW01 cells assessed as accumulation at G0/G1 phase at 30 uM after 96 hrs by flow cytometry; type: functional, cell-based; outline: as §3
[9] = Cell cycle arrest in human NPC-TW01 cells assessed as accumulation at S phase at 30 uM after 24 hrs by flow cytometry; type: functional, cell-based; outline: as §3
[10] = Cell cycle arrest in human NPC-TW01 cells assessed as accumulation at S phase at 30 uM after 48 hrs by flow cytometry; type: functional, cell-based; outline: as §3
[11] = Cell cycle arrest in human NPC-TW01 cells assessed as accumulation at S phase at 30 uM after 72 hrs by flow cytometry; type: functional, cell-based; outline: as §3
[12] = Cell cycle arrest in human NPC-TW01 cells assessed as accumulation at S phase at 30 uM after 96 hrs by flow cytometry; type: functional, cell-based; outline: as §3
[13] = Cell cycle arrest in human NPC-TW01 cells assessed as accumulation at G2/M phase at 30 uM after 24 hrs by flow cytometry; type: functional, cell-based; outline: as §3
[14] = Cell cycle arrest in human NPC-TW01 cells assessed as accumulation at G2/M phase at 30 uM after 48 hrs by flow cytometry; type: functional, cell-based; outline: as §3
[15] = Cell cycle arrest in human NPC-TW01 cells assessed as accumulation at G2/M phase at 30 uM after 72 hrs by flow cytometry; type: functional, cell-based; outline: as §3
[16] = Cell cycle arrest in human NPC-TW01 cells assessed as accumulation at G2/M phase at 30 uM after 96 hrs by flow cytometry; type: functional, cell-based; outline: as §3
[17] = Cell cycle arrest in human NPC-TW01 cells assessed as accumulation at sub-G1 phase at 30 uM after 24 hrs by flow cytometry; type: functional, cell-based; outline: as §3
[18] = Cell cycle arrest in human NPC-TW01 cells assessed as accumulation at sub-G1 phase at 30 uM after 48 hrs by flow cytometry; type: functional, cell-based; outline: as §3
[19] = Cell cycle arrest in human NPC-TW01 cells assessed as accumulation at sub-G1 phase at 30 uM after 72 hrs by flow cytometry; type: functional, cell-based; outline: as §3
[20] = Cell cycle arrest in human NPC-TW01 cells assessed as accumulation at sub-G1 phase at 30 uM after 96 hrs by flow cytometry; type: functional, cell-based; outline: as §3
[21] = Cell cycle arrest in human NPC-TW01 cells assessed as accumulation at G0/G1 phase at 60 uM after 24 hrs by flow cytometry; type: functional, cell-based; outline: as §3
[22] = Cell cycle arrest in human NPC-TW01 cells assessed as accumulation at G0/G1 phase at 60 uM after 48 hrs by flow cytometry; type: functional, cell-based; outline: as §3
[23] = Cell cycle arrest in human NPC-TW01 cells assessed as accumulation at G0/G1 phase at 60 uM after 72 hrs by flow cytometry; type: functional, cell-based; outline: as §3
[24] = Cell cycle arrest in human NPC-TW01 cells assessed as accumulation at G0/G1 phase at 60 uM after 96 hrs by flow cytometry; type: functional, cell-based; outline: as §3
[25] = Cell cycle arrest in human NPC-TW01 cells assessed as accumulation at S phase at 60 uM after 24 hrs by flow cytometry; type: functional, cell-based; outline: as §3
[26] = Cell cycle arrest in human NPC-TW01 cells assessed as accumulation at S phase at 60 uM after 48 hrs by flow cytometry; type: functional, cell-based; outline: as §3
[27] = Cell cycle arrest in human NPC-TW01 cells assessed as accumulation at S phase at 60 uM after 72 hrs by flow cytometry; type: functional, cell-based; outline: as §3
[28] = Cell cycle arrest in human NPC-TW01 cells assessed as accumulation at S phase at 60 uM after 96 hrs by flow cytometry; type: functional, cell-based; outline: as §3
[29] = Cell cycle arrest in human NPC-TW01 cells assessed as accumulation at G2/M phase at 60 uM after 24 hrs by flow cytometry; type: functional, cell-based; outline: as §3
[30] = Cell cycle arrest in human NPC-TW01 cells assessed as accumulation at G2/M phase at 60 uM after 48 hrs by flow cytometry; type: functional, cell-based; outline: as §3
[31] = Cell cycle arrest in human NPC-TW01 cells assessed as accumulation at G2/M phase at 60 uM after 72 hrs by flow cytometry; type: functional, cell-based; outline: as §3
[32] = Cell cycle arrest in human NPC-TW01 cells assessed as accumulation at G2/M phase at 60 uM after 96 hrs by flow cytometry; type: functional, cell-based; outline: as §3
[33] = Cell cycle arrest in human NPC-TW01 cells assessed as accumulation at sub-G1 phase at 60 uM after 24 hrs by flow cytometry; type: functional, cell-based; outline: as §3
[34] = Cell cycle arrest in human NPC-TW01 cells assessed as accumulation at sub-G1 phase at 60 uM after 48 hrs by flow cytometry; type: functional, cell-based; outline: as §3
[35] = Cell cycle arrest in human NPC-TW01 cells assessed as accumulation at sub-G1 phase at 60 uM after 72 hrs by flow cytometry; type: functional, cell-based; outline: as §3
[36] = Cell cycle arrest in human NPC-TW01 cells assessed as accumulation at sub-G1 phase at 60 uM after 96 hrs by flow cytometry; type: functional, cell-based; outline: as §3
[37] = Cell cycle arrest in human NPC-TW01 cells assessed as accumulation at S phase at 6.0 uM after 72 hrs by flow cytometry; type: functional, cell-based; outline: as §2
[38] = Cell cycle arrest in human NPC-TW01 cells assessed as accumulation at sub-G1 phase at 6.0 uM after 72 hrs by flow cytometry; type: functional, cell-based; outline: as §2
[39] = Cell cycle arrest in human NPC-TW01 cells assessed as accumulation at G0/G1 phase at 6.0 uM after 72 hrs by flow cytometry; type: functional, cell-based; outline: as §2
[40] = Cell cycle arrest in human NPC-TW01 cells assessed as accumulation at G2/M phase at 6.0 uM after 72 hrs by flow cytometry; type: functional, cell-based; outline: as §2

SMILES: O=C(COc1ccc2c(=O)cc(-c3ccccc3)oc2c1)Nc1ccc(-c2ccccc2)cc1
- GI50 (NCI-H661): 1.28 µM
- GI50 [1]: 1.61 µM
- GI50 (MT2): 2.48 µM

SMILES: O=C(COc1ccc2c(=O)cc(-c3ccccc3)oc2c1)Nc1ccccc1
- GI50 (NCI-H661): > 10 µM
- GI50 [1]: > 10 µM
- GI50 (MT2): > 10 µM

SMILES: O=C(COc1ccc2oc(-c3ccccc3)cc(=O)c2c1)Nc1ccc(F)cc1
- GI50 (NCI-H661): 1.47 µM
- GI50 [1]: 0.74 µM
- GI50 (MT2): 0.47 µM
- Activity [2]: 13.6%
- Activity [3]: 5.2%
- Activity [4]: 4%
- Activity [5]: 52%
- Activity [6]: 59.8%
- Activity [7]: 71%
- Activity [8]: 70.7%
- Activity [9]: 27.6%
- Activity [10]: 24.2%
- Activity [11]: 14.7%
- Activity [12]: 15.1%
- Activity [13]: 17%
- Activity [14]: 13.4%
- Activity [15]: 9.47%
- Activity [16]: 8.6%
- Activity [17]: 3.45%
- Activity [18]: 2.59%
- Activity [19]: 4.79%
- Activity [20]: 5.62%
- Activity [21]: 51.5%
- Activity [22]: 68.3%
- Activity [23]: 73.7%
- Activity [24]: 66.7%
- Activity [25]: 26.4%
- Activity [26]: 18.4%
- Activity [27]: 15.7%
- Activity [28]: 12.8%
- Activity [29]: 19.8%
- Activity [30]: 10.5%
- Activity [31]: 6.64%
- Activity [32]: 7.78%
- Activity [33]: 2.27%
- Activity [34]: 2.87%
- Activity [35]: 4.5%
- Activity [36]: 12.7%

SMILES: O=C(COc1c(-c2ccccc2)oc2ccccc2c1=O)Nc1ccc(F)cc1
- GI50 (NCI-H661): > 10 µM
- GI50 [1]: 9.5 µM
- GI50 (MT2): > 10 µM

SMILES: O=c1cc(-c2ccccc2)oc2ccc(OC/C(=N\O)c3ccc(F)cc3)cc12
- Activity [37]: 33.2%
- Activity [38]: 1.7%
- Activity [39]: 22.3%
- Activity [40]: 42.8%

SMILES: COc1ccc(NC(=O)COc2ccc3c(=O)cc(-c4ccccc4)oc3c2)cc1
- GI50 (NCI-H661): 5.5 µM
- GI50 [1]: 5.97 µM
- GI50 (MT2): 6.7 µM

SMILES: O=C(COc1ccc2c(=O)c(-c3ccccc3)coc2c1)Nc1ccc(F)cc1
- GI50 (NCI-H661): > 10 µM
- GI50 [1]: 0.55 µM
- GI50 (MT2): 2.5 µM

SMILES: COc1ccc(NC(=O)COc2ccc3c(=O)c(-c4ccccc4)coc3c2)cc1
- GI50 (NCI-H661): 9.53 µM
- GI50 [1]: 6.7 µM
- GI50 (MT2): 4.55 µM

SMILES: O=C(COc1ccc2c(=O)c(-c3ccccc3)coc2c1)Nc1ccccc1
- GI50 (NCI-H661): > 10 µM
- GI50 [1]: > 10 µM
- GI50 (MT2): > 10 µM

SMILES: COc1ccc(NC(=O)COc2c(-c3ccccc3)oc3ccccc3c2=O)cc1
- GI50 (NCI-H661): 6.74 µM
- GI50 [1]: 5.48 µM
- GI50 (MT2): > 10 µM

SMILES: O=C(COc1ccc2c(=O)cc(-c3ccccc3)oc2c1)Nc1ccc(F)cc1
- GI50 (NCI-H661): 5.77 µM
- GI50 [1]: > 10 µM
- GI50 (MT2): 6.41 µM
